Measurements taken from ChEMBL document CHEMBL3286091, “Novel N-linked aminopiperidine-based gyrase inhibitors with improved hERG and in vivo efficacy against Mycobacterium tuberculosis” (J Med Chem, 2014).
Converted amounts (≈) assume the structure as drawn. The source made the active and inactive calls. The rule behind the calls is not given here.

Key:
[1] = test system: Mycobacterium tuberculosis; experiment: Antimycobacterial activity against Mycobacterium tuberculosis infected in aminobenzotriazole-pretreated BALB/c mouse acute tuberculosis model assessed as reduction in bacterial burden at 80 to 160 mg/kg, po bid for 20 days; type: functional, organism-based
Outline: (§1)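 Aerosol-infected BALB/c mice in BSL3, three per group. Treatment began 3 days (acute) or 4 weeks (chronic) after infection. ABT 100 mg/kg po in water was given 2 h before oral gavage of compound in 5% dextrose (pH 4−5 with acetic acid), 10 mL/kg, twice daily at 8 h intervals. Courses were 20 days (7 days/week) or 8 weeks (6 days/week). Lung homogenates were plated on 7H11 for cfu.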

[2] = test system: Mycobacterium tuberculosis; experiment: Antimycobacterial activity against Mycobacterium tuberculosis infected in aminobenzotriazole-pretreated BALB/c mouse acute tuberculosis model assessed as reduction in log10CFU at 160 mg/kg, po bid for 20 days; type: functional; outline: as §1
[3] = Fraction unbound in aminobenzotriazole-pretreated BALB/c mouse plasma infected with Mycobacterium tuberculosis by LC-MS/MS analysis; type: ADME, cell-free
[4] = Ratio of fAUC in aminobenzotriazole-pretreated Mycobacterium tuberculosis infected BALB/c mouse at 80 mg/kg, po to MIC for wild-type Mycobacterium tuberculosis H37Rv ATCC 27294
Outline: (§2)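 PK was measured in infected, ABT-pretreated mice during efficacy dosing (oral, 5% dextrose pH 4−5) on day 18 or 19. Saphenous blood was taken at 5, 15 and 30 min and 1, 2, 4 and 6 h. Plasma was precipitated with acetonitrile and analysed by LC−MS/MS. AUC came from noncompartmental analysis; free AUC/MIC and %free T>MIC used the unbound fraction and MIC.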

[5] = test system: Mus musculus; experiment: fT>MIC in BALB/c mouse infected with Mycobacterium tuberculosis at 80 mg/kg, po; outline: as §2
[6] = test system: Mycobacterium tuberculosis; experiment: Antimycobacterial activity against wild-type Mycobacterium tuberculosis H37Rv ATCC 27294 after 16 to 18 days by BACTEC 7H12B microdilution method; type: functional
[7] = molecular target: DNA gyrase subunit A/DNA gyrase subunit B (Mycobacterium tuberculosis (strain ATCC 25618 / H37Rv), UniProt P9WG45+P9WG47); experiment: Inhibition of Mycobacterium tuberculosis H37Rv DNA gyrase holoenzyme-mediated supercoiling of pBR322 DNA after 90 mins by agarose gel electrophoresis
DNA gyrase subunit A/DNA gyrase subunit B, sequence (P9WG45 whole entry): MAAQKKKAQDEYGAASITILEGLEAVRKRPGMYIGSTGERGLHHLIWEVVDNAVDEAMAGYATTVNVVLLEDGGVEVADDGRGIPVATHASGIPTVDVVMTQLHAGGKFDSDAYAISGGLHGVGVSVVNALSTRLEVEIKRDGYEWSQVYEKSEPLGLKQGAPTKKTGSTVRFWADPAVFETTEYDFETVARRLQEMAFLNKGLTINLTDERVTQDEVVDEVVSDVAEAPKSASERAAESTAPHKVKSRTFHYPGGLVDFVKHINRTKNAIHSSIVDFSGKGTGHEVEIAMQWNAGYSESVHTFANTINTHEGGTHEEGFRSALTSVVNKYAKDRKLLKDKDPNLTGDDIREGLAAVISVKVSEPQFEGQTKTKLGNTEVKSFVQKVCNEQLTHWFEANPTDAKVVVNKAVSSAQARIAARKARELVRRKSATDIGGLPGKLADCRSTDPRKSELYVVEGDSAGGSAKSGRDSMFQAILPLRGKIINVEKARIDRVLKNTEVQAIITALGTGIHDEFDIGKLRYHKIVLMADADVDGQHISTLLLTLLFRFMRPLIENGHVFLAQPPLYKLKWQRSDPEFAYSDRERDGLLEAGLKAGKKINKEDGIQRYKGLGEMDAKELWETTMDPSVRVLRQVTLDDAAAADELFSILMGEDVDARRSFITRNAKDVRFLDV
DNA gyrase subunit A/DNA gyrase subunit B, sequence (P9WG47 whole entry): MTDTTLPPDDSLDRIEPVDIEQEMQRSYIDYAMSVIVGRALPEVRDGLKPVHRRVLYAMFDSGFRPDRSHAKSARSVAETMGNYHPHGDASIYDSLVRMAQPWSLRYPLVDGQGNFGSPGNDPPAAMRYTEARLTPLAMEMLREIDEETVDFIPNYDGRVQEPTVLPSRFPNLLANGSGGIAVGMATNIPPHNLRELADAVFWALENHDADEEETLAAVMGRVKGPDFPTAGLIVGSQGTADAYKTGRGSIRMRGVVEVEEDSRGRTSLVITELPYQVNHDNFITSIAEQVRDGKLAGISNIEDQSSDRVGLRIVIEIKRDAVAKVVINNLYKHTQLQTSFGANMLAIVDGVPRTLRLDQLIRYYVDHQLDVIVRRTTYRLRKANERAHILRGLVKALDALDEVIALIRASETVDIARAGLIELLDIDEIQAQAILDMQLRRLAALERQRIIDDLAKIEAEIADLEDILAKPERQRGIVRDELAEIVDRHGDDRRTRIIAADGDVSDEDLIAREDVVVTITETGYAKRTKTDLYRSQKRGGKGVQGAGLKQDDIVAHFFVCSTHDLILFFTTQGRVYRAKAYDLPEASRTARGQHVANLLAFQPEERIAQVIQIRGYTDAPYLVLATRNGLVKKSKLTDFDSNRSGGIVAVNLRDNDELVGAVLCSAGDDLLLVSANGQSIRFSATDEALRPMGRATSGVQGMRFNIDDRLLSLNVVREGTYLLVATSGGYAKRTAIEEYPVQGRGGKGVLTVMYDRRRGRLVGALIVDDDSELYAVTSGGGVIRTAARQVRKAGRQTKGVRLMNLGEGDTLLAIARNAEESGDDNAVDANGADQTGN

[8] = Octanol-sodium phosphate buffer partition coefficient, log D of the compound at 10 mM at pH 7.4 by shake-flask method; type: physicochemical
[9] = Apparent permeability from apical to basolateral side in human Caco2 cells; type: ADME, cell-based; details: Caco-2
[10] = Apparent permeability from basolateral to apical side in human Caco2 cells; type: ADME, cell-based; details: Caco-2
[11] = Clearance in rat at 40 mg/kg, po and 5 mg/kg, iv by LC-MS/MS analysis; type: ADME, organism-based; details: in vivo
Outline: (§3)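 Rats were dosed with the 5% dextrose (pH 4−5) formulation, 5 mg/kg iv and 40 mg/kg po. Plasma was precipitated with acetonitrile and analysed by LC−MS/MS with a carbamazepine internal standard. Parameters were derived by noncompartmental analysis.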

[12] = Oral bioavailability in rat at 40 mg/kg by LC-MS/MS analysis; type: ADME, organism-based; details: in vivo; outline: as §3
[13] = test system: Mycobacterium tuberculosis; experiment: Bactericidal activity against Mycobacterium tuberculosis H37Rv after 10 days by time kill assay; type: functional, organism-based
Outline: (§4)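 Time-kill in 7H9 broth with 0.2% glycerol, 0.05% Tween 80 and 10% ADC. Serial 2-fold dilutions were added to ~3 × 10^7 cfu/mL H37Rv at 37 °C. Aliquots were plated on 7H11 at days 0, 3, 7 and 10, and plates were incubated up to 28 days at 37 °C, 5% CO2, humidified. Results are given as log10 cfu per concentration.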

[14] = test system: Mycobacterium tuberculosis; experiment: Bactericidal activity against Mycobacterium tuberculosis H37Rv at 0.01 to 2 ug/ml by time kill assay; type: functional, organism-based; details: TDE = time-dependent effect; outline: as §4
[15] = test system: Mycobacterium tuberculosis; experiment: Bactericidal activity against Mycobacterium tuberculosis H37Rv assessed as reduction in log10CFU at 0.01 to 2 ug/ml after 10 days by time kill assay; type: functional; outline: as §4
[16] = test system: Mycobacterium tuberculosis; experiment: Bactericidal activity against Mycobacterium tuberculosis infected in human THP1 cells at 1 ug/ml for 7 days; type: functional, THP-1
Outline: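 Adherent THP-1 macrophages infected with Mtb were exposed to compound at 1 μg/mL for 7 days at 37 °C. Kill was expressed as log reduction versus the untreated control.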

[17] = test system: Mycobacterium tuberculosis; experiment: Antimycobacterial activity against Mycobacterium tuberculosis infected in aminobenzotriazole-pretreated BALB/c mouse chronic tuberculosis model assessed as reduction in log10CFU at 40 to 80 mg/kg, po bid for 20 days; type: functional; details: dose mg/kg 40-80; outline: as §1
[18] = test system: Mycobacterium tuberculosis; experiment: Antimycobacterial activity against Mycobacterium tuberculosis infected in aminobenzotriazole-pretreated BALB/c mouse chronic tuberculosis model assessed as reduction in log10CFU at 40 to 80 mg/kg, po bid for 8 weeks; type: functional, organism-based; outline: as §1
[19] = Ratio of fAUC in aminobenzotriazole-pretreated Mycobacterium tuberculosis infected BALB/c mouse at 20 mg/kg, po to MIC for wild-type Mycobacterium tuberculosis H37Rv ATCC 27294; outline: as §2
[20] = test system: Mus musculus; experiment: fT>MIC in BALB/c mouse infected with Mycobacterium tuberculosis at 20 mg/kg, po; outline: as §2
[21] = molecular target: T1, DNA gyrase subunit A/DNA gyrase subunit B (Mycobacterium tuberculosis (strain ATCC 25618 / H37Rv)) (UniProt P9WG45+P9WG47); experiment: Inhibition of Mycobacterium tuberculosis H37Rv DNA gyrase holoenzyme using pBR322 DNA as substrate assessed as increase in single-strand cleaved plasmid DNA level after 60 mins by cleavable complex assay relative to control
Outline: (§5)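 Reactions were started with DNA and run 60 min at 37 °C, then stopped with proteinase K/SDS for 1 h at 37 °C. Products were resolved on 0.8% agarose with ethidium for 16 h at 1 V/cm, and nicked, linear and supercoiled forms were quantified.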

[22] = molecular target: Voltage-gated inwardly rectifying potassium channel KCNH2 (Homo sapiens, UniProt Q12809); experiment: Inhibition of human ERG by patch clamp electrophysiological analysis
Voltage-gated inwardly rectifying potassium channel KCNH2, sequence (Q12809 whole entry): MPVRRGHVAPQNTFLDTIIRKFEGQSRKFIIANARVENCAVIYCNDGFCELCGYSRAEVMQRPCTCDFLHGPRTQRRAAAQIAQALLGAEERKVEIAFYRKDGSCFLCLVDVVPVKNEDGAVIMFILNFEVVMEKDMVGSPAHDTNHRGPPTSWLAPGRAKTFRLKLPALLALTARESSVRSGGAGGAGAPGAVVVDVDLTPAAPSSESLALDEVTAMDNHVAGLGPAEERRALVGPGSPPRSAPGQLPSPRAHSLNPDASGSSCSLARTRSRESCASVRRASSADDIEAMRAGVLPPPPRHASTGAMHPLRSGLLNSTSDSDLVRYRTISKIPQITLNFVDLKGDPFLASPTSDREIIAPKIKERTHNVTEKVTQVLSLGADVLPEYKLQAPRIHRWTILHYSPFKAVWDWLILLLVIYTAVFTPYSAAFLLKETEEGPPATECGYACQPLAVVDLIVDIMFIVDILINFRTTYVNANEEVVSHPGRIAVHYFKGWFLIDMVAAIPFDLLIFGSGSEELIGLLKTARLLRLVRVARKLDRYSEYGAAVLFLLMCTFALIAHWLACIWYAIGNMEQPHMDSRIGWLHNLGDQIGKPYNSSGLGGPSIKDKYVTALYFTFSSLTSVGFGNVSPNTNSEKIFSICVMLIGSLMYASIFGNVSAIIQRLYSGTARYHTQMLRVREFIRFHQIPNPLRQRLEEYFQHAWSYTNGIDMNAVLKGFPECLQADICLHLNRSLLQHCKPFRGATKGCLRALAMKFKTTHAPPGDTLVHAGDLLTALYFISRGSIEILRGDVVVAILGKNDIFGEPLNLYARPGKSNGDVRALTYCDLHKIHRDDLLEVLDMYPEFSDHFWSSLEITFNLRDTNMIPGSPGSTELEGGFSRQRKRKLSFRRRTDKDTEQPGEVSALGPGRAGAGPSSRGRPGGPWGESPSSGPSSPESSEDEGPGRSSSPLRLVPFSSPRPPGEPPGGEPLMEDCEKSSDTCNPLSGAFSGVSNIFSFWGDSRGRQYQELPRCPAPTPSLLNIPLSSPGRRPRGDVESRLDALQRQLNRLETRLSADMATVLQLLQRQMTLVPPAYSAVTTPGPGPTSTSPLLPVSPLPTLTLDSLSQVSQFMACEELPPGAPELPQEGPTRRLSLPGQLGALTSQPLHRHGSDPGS

[23] = molecular target: T1, DNA gyrase subunit A/DNA gyrase subunit B (Mycobacterium tuberculosis (strain ATCC 25618 / H37Rv)); experiment: Inhibition of Mycobacterium tuberculosis H37Rv DNA gyrase holoenzyme using pBR322 DNA as substrate assessed as single stranded nicked DNA level at 0.02 to 11 uM after 60 mins by cleavable complex assay relative to control; design: scale not given: the % may be the effect or the level left; outline: as §5
[24] = molecular target: T1, DNA gyrase subunit A/DNA gyrase subunit B (Mycobacterium tuberculosis (strain ATCC 25618 / H37Rv)); experiment: Inhibition of Mycobacterium tuberculosis H37Rv DNA gyrase holoenzyme using pBR322 DNA as substrate assessed as intact DNA level at 0.02 to 11 uM after 60 mins by cleavable complex assay relative to control; design: scale not given: the % may be the effect or the level left; outline: as §5
[25] = test system: Mycobacterium tuberculosis; experiment: Antimycobacterial activity against Mycobacterium tuberculosis infected in aminobenzotriazole-pretreated BALB/c mouse chronic tuberculosis model assessed as reduction in log10CFU at 240 mg/kg, po bid for 20 days; type: functional, organism-based; design: dose 240 mg/kg; outline: as §1
[26] = test system: Mus musculus; experiment: fT>MIC in BALB/c mouse infected with Mycobacterium tuberculosis at 160 mg/kg, po; outline: as §2

**Q.** Which Activity [1] does the source give for O=C1COc2ccc(CN[C@@H]3CCN(CCn4c(=O)ccc5ncc(F)cc54)C[C@@H]3F)nc2N1 here?
**A.** Active

**Q.** What about the log10cfu [2] of the same molecule?
**A.** 1.2

**Q.** And the fraction unbound [3]?
**A.** 0.32

**Q.** What about the fAUC/MIC [4] of the same molecule?
**A.** 129

**Q.** And the “fT>MIC” value [5]?
**A.** 70%

**Q.** And the MIC [6]?
**A.** 0.13 µg/mL (≈ 0.276 µM)

**Q.** And the IC50 [7]?
**A.** 350 nM

**Q.** What about the logD at 10000 µM [8] of the same molecule?
**A.** 0.47

**Q.** What about the Papp A→B [9] of the same molecule?
**A.** 7.6 ×10⁻⁶ cm/s

**Q.** What about the Papp B→A [10] of the same molecule?
**A.** 11.2 ×10⁻⁶ cm/s

**Q.** And the clearance [11]?
**A.** 87 mL/min/kg

**Q.** What about the bioavailability [12] of the same molecule?
**A.** 87%

**Q.** What about the Activity [13] of the same molecule?
**A.** Dose-dependent effect

**Q.** What about the Activity [14] of the same molecule?
**A.** tde

**Q.** What about the log10cfu [15] of the same molecule?
**A.** >3

**Q.** And the LCK [16]?
**A.** 1.3

**Q.** With COc1cnc2ccc(=O)n(CCN3CCC(NCc4cnc(C)c(C#N)c4)CC3)c2c1 as the molecule, how does the log10cfu [17] read?
**A.** 0.5

**Q.** What about the Activity [18] of the same molecule?
**A.** Active

**Q.** And the fraction unbound [3]?
**A.** 0.23

**Q.** What about the fAUC/MIC [19] of the same molecule?
**A.** 54

**Q.** What about the “fT>MIC” value [20] of the same molecule?
**A.** 58%

**Q.** And the inhibition [21]?
**A.** Dose-dependent effect

**Q.** And the MIC [6]?
**A.** 0.06 µg/mL (≈ 0.139 µM)

**Q.** And the IC50 [7]?
**A.** 140 nM

**Q.** And the logD at 10000 µM [8]?
**A.** 1.07

**Q.** And the IC50 [22]?
**A.** 50600 nM

**Q.** What about the Papp A→B [9] of the same molecule?
**A.** 10.5 ×10⁻⁶ cm/s

**Q.** What about the Papp B→A [10] of the same molecule?
**A.** 8.3 ×10⁻⁶ cm/s

**Q.** And the clearance [11]?
**A.** 32 mL/min/kg

**Q.** And the bioavailability [12]?
**A.** > 100%

**Q.** What about the Activity [23] of the same molecule?
**A.** 70%

**Q.** And the Activity [24]?
**A.** 10%

**Q.** For COc1cnc2ccc(=O)n(CCN3CC[C@H](NCc4ccc5c(n4)NC(=O)CO5)[C@H](F)C3)c2c1, which Activity [1] is on record?
**A.** Active

**Q.** And the Activity [25]?
**A.** Active

**Q.** And the fraction unbound [3]?
**A.** 0.48

**Q.** What about the “fT>MIC” value [26] of the same molecule?
**A.** 83%

**Q.** What about the MIC [6] of the same molecule?
**A.** 0.06 µg/mL (≈ 0.124 µM)

**Q.** And the IC50 [7]?
**A.** 170 nM

**Q.** And the logD at 10000 µM [8]?
**A.** 0.82

**Q.** What about the Papp A→B [9] of the same molecule?
**A.** 3.4 ×10⁻⁶ cm/s

**Q.** And the Papp B→A [10]?
**A.** 12.7 ×10⁻⁶ cm/s

**Q.** What about the LCK [16] of the same molecule?
**A.** 1.3
